Screening data (PubChem BioAssay)
An excerpt weighted towards active compounds, which were near 1.8% of everything screened.
STAT1 inh: reduces IFN-gamma driven STAT1 reporter signal; NIH 3T3 STAT1-luciferase reporter, luminescence; actives 0.35% (n = 200,000); inhibition, % at 5.5 µM;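 active = inhibition above a set limit, the mean inhibition across all tested compounds plus 3 SD, cut at about 34% in these data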
PERK inh: human PERK inhibition, primary cell-based screen; inhibition, % at 5.6 µM; actives 0.17% (n = 220,000); Q9NZJ5; CHO PERK-DD fusion, SEAP luminescence translation reporter;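 active = inhibition above the mean inhibition of all tested compounds plus 3 SD, set separately per screening campaign, cut at about 2.9% in these data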;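 also: PERK kinase domain activated by AP20187 dimerizer at 100 nM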
STAT3 blocker: reduces IL-6 driven STAT3 reporter signal | U3A cells, IL-6 STAT3-luciferase reporter, luminescence; host cell line lacks STAT1 | inhibition, % at 5.5 µM | actives 0.89% (n = 190,000) | AID 862;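 active = inhibition above the mean inhibition across all screened compounds plus 3 SD, cut at about 44% in these data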
STAT3 act-1: STAT3 signaling activation; U3A cells, IL-6 STAT3-luciferase reporter, luminescence; 100% = signal with IL-6 EC80 alone; activation (% of control), % at 5.6 µM; actives 0.91% (n = 190,000);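 active = activation above the screen-wide mean of compound activation plus 3 SD, cut at about 130% in these data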
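Test system: STAT3-luciferase reporter U3A cells; Detection: reporter luminescence signal; Times: 1 h compound pre-exposure, 6 h IL-6 stimulation, 37 °C; Benchmarks: IL-6-only high control; Also added: IL-6 stimulus at 33 ng/mL final.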
STAT3 act-2: confirmation of STAT3 signaling activators | actives 64% (n = 1,200) | potentiation (% of control), % at 5.7 µM | shares compounds with STAT3 act-1 | U3A STAT3-luciferase reporter, IL-6 potentiation, luminescence; U3A cells lack STAT1; 100 means same as IL-6 alone;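 active = percent activation of the STAT3 luciferase reporter above a set limit taken from the earlier primary screen, cut at about 130% in these data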
NFkB act 2: NF-kappaB activation in STAT3 activator counter-screen; human cells, NF-kappaB reporter activation; activation (% of control), % at 5.7 µM; actives 11% (n = 1,200); shares compounds with STAT3 act-1; in the data active = activation above about 120%;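 also: reporter induced by TNF-alpha stimulation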
STAT1 act STAT3c: counter-screen for STAT3 activators: STAT1 activation; NIH 3T3 STAT1-luciferase reporter, IFN-gamma, luminescence; AID 1318; shares compounds with STAT3 act-1; activation (% of control), % at 5.7 µM; actives 13% (n = 1,200);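 active = activation above the solvent-only control well mean plus 3 SD, set per screening run, cut at about 120% in these data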
Numbers stand for hits.

Results for CCn1c(SCc2cccc(C)c2)nnc1-c1ccc(C)cc1 ?
STAT1 inh: inactive; PERK inh: inactive; STAT3 blocker: inactive; STAT3 act-1: inactive

What do the screens show for `CC1=NN(c2nc(-c3ccccc3)cs2)C(=O)C1N=Nc1ccccc1` (stereo not given)?
STAT1 inh: inactive; PERK inh: inactive; STAT3 blocker: inactive; STAT3 act-1: inactive

Results for O=C(CN(CCc1ccccc1)S(=O)(=O)c1ccc(Cl)cc1)N/N=C/c1ccccc1C(=O)O ?
STAT1 inh: inactive; PERK inh: inactive; STAT3 blocker: inactive; STAT3 act-1: inactive

What do the screens show for `COc1cc([N+](=O)[O-])ccc1NC(=O)CN1CCN(C(=O)c2ccco2)CC1`?
STAT1 inh: inactive; PERK inh: inactive; STAT3 blocker: inactive; STAT3 act-1: inactive

Results for Cc1sc2nc(-c3ccccc3)oc(=O)c2c1C ?
STAT1 inh: inactive; PERK inh: inactive; STAT3 blocker: inactive; STAT3 act-1: inactive

How did Cc1cc(C)c(S(=O)(=O)/N=C2/C=C(SCC(=O)O)C(=O)c3ccccc32)cc1C do in these assays?
STAT1 inh: inactive; PERK inh: inactive; STAT3 blocker: inactive; STAT3 act-1: 139; STAT3 act-2: 135; NFkB act 2: inactive; STAT1 act STAT3c: inactive

Results for O=C(c1cccs1)N1CCCc2ccccc21 ?
STAT1 inh: inactive; PERK inh: inactive; STAT3 blocker: inactive; STAT3 act-1: inactive

Results for COC(=O)c1c(NC(=O)CN2CCN(c3ccccc3OC)CC2)c2cc(C)ccc2n1C ?
STAT1 inh: inactive; PERK inh: inactive; STAT3 blocker: inactive; STAT3 act-1: 142.7; STAT3 act-2: 134.9; NFkB act 2: inactive; STAT1 act STAT3c: inactive

Results for Cc1[nH]c2c(C)cccc2c1CN1CCC(CO)(Cc2ccccc2)CC1 ?
PERK inh: inactive

How did Cn1cnnc1SC/C(O)=C(\C#N)c1nc2ccccc2[nH]1 do in these assays?
STAT1 inh: inactive; PERK inh: inactive; STAT3 blocker: inactive; STAT3 act-1: inactive

Results for Cc1ccc2cccnc2c1NC(=S)NC(=O)c1ccccc1 ?
STAT1 inh: inactive; PERK inh: inactive; STAT3 blocker: inactive; STAT3 act-1: 153; STAT3 act-2: 152; NFkB act 2: inactive; STAT1 act STAT3c: inactive

How did O=C/C(=C\Nc1ccc(C(=O)N2CCOCC2)cc1)c1nc2ccccc2o1 do in these assays?
STAT1 inh: inactive; PERK inh: inactive; STAT3 blocker: inactive; STAT3 act-1: 160.8; STAT3 act-2: 153.4; NFkB act 2: inactive; STAT1 act STAT3c: inactive

Results for CCOC(=O)C1=C(O)/C(=C\c2ccc(CNC(=O)C(=O)Nc3ccc(C)c(C)c3)o2)N=C1C ?
STAT1 inh: inactive; PERK inh: inactive; STAT3 blocker: inactive; STAT3 act-1: inactive

Results for Cc1noc(/C=C/Nc2ccc(F)cc2F)c1[N+](=O)[O-] ?
STAT1 inh: inactive; PERK inh: inactive; STAT3 blocker: inactive; STAT3 act-1: inactive

What do the screens show for `CN1c2ccccc2C(C)(C)C12C=Nc1c(ccc3ccccc13)O2` (stereo not given)?
STAT1 inh: inactive; PERK inh: inactive; STAT3 blocker: inactive; STAT3 act-1: 165.8; STAT3 act-2: 150.1; NFkB act 2: inactive; STAT1 act STAT3c: inactive

How did Cc1ccc(NC(=O)CSc2nnc(CNC(=O)c3cccs3)o2)c(C)c1 do in these assays?
STAT1 inh: inactive; PERK inh: inactive; STAT3 blocker: inactive; STAT3 act-1: inactive

What do the screens show for `Cc1ccc(S(=O)(=O)c2c(C(=O)c3ccccc3)cnc3cc4c(cc23)OCCO4)cc1`?
STAT1 inh: inactive; PERK inh: inactive; STAT3 blocker: inactive; STAT3 act-1: inactive

Results for Cn1nc(-c2ccc(Cl)cc2)c2cc(C(=O)NC3CC3)sc21 ?
STAT1 inh: inactive; PERK inh: inactive; STAT3 blocker: inactive; STAT3 act-1: 174; STAT3 act-2: 185; NFkB act 2: 123; STAT1 act STAT3c: 135

How did Cn1c(C(=O)N2CCN(c3nc4ccccc4s3)CC2)cc2sccc21 do in these assays?
STAT1 inh: inactive; PERK inh: inactive; STAT3 blocker: inactive; STAT3 act-1: inactive

Results for COc1cccc(NC(=O)CSc2nc3c([nH]c4ccccc43)c(=O)n2C)c1 ?
STAT1 inh: inactive; PERK inh: inactive; STAT3 blocker: inactive; STAT3 act-1: 139; STAT3 act-2: inactive; NFkB act 2: inactive; STAT1 act STAT3c: inactive

What do the screens show for `CCN(CC)c1ccc(CNc2nc3ccccc3n2CC)cc1`?
PERK inh: inactive

Results for S=C1NC2(CCCC2)Nc2ccccc21 ?
STAT1 inh: inactive; PERK inh: inactive; STAT3 blocker: inactive; STAT3 act-1: 143; STAT3 act-2: 144; NFkB act 2: inactive; STAT1 act STAT3c: inactive

How did Cc1ccc(C(=O)c2oc3ccccc3c2N)cc1 do in these assays?
STAT1 inh: inactive; PERK inh: inactive; STAT3 blocker: inactive; STAT3 act-1: 143; STAT3 act-2: inactive; NFkB act 2: inactive; STAT1 act STAT3c: inactive

What do the screens show for `Cc1ccc(NC(=O)CN(C)CC(=O)Nc2ccccc2C(=O)Nc2ccccc2)cc1`?
STAT1 inh: inactive; PERK inh: inactive; STAT3 blocker: inactive; STAT3 act-1: 147; STAT3 act-2: inactive; NFkB act 2: inactive; STAT1 act STAT3c: inactive

Results for Oc1ccccc1C1CC(c2cccs2)=NC(c2ccc(Cl)cc2)N1 (stereo not given) ?
STAT1 inh: inactive; PERK inh: inactive; STAT3 blocker: inactive; STAT3 act-1: 140; STAT3 act-2: 139; NFkB act 2: inactive; STAT1 act STAT3c: inactive

Results for COc1ccccc1NC(=S)NC(NC(=O)CC(C)C)C(Cl)(Cl)Cl (stereo not given) ?
STAT1 inh: inactive; PERK inh: inactive; STAT3 blocker: inactive; STAT3 act-1: inactive

How did CCOc1cc(-c2nc(C)c(C(C)=O)n2O)ccc1OCC(=O)Nc1ccccc1 do in these assays?
STAT1 inh: inactive; PERK inh: inactive; STAT3 blocker: inactive; STAT3 act-1: inactive

Results for COc1ccc(/C=N/Nc2nc3ccccc3[nH]2)cc1OC ?
STAT1 inh: inactive; PERK inh: inactive; STAT3 blocker: inactive; STAT3 act-1: inactive

Results for Clc1cccc(/C=N/Nc2nnc(Cl)c3ccccc23)c1 ?
STAT1 inh: inactive; PERK inh: inactive; STAT3 blocker: inactive; STAT3 act-1: 140; STAT3 act-2: inactive; NFkB act 2: inactive; STAT1 act STAT3c: inactive

How did O=C1OCC2=C1C(c1ccc(F)cc1)c1cc3c(cc1N2)OCO3 (stereo not given) do in these assays?
STAT1 inh: inactive; PERK inh: inactive; STAT3 blocker: inactive; STAT3 act-1: 136.2; STAT3 act-2: inactive; NFkB act 2: 153.3; STAT1 act STAT3c: inactive
